ABCB6 inh MLPCN = human ABCB6 transporter inhibition; Q9NP58; K562-ABCB6 porphyrin accumulation, flow cytometry, 1 h; active compounds read low; fluorescence ratio to DMSO, % at 10 µM; AID 602162; 360,000 tested, 0.19% active;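 active means fluorescence ratio to DMSO below 75%, the collection mean minus 3 SD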;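 further: signal is porphyrin accumulated inside mitochondria; lower ratio means ABCB6 inhibition with less porphyrin fluorescence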
hiPSC survival = enhancers of human iPSC single-cell survival; hiPSC single-cell survival, ATPlite luminescence; 100% = ROCK inhibitor wells, 0% = DMSO; survival enhancement, % at 20 µM; 360,000 tested, 0.044% active; in the data active means survival enhancement above about 18%;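 further: cells exposed to compounds for 16 hours before the ATP read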
SENP1 inh = inhibitors of human SENP1 SUMO protease catalytic domain. recombinant SENP1 catalytic domain, CyPet-SUMO1-YPet FRET cleavage. inhibition, % at 10 µM. Q9P0U3. 360,000 tested, 0.21% active. AID 624204;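 active means inhibition at least 30% at 10 µM, raw YFP signal under a set limit, fluorescence ratio 0.5 to 1.5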
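Test system: recombinant human SENP1 catalytic domain, His6-tagged / Medium: pH 8 Tris buffer with EDTA, NaCl, BME, BSA, NP40, catalase / Also added: SUMO1 FRET substrate flanked by Cypet and Ypet, 25 nM / Times: 50 min reaction at room temperature / Signal: FRET, CFP and YFP emission / Control set: no-enzyme low control and enzyme-plus-DMSO high control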
FAS TE block = FAS thioesterase (human) inhibition; P49327; recombinant FAS-TE, OMFH fluorogenic substrate, fluorescence endpoint; inhibition, % at 15 µM; 360,000 tested, 0.67% active; AID 602261;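 active means compounds whose normalised, plate-corrected inhibition of enzyme fluorescence in the single-dose primary screen is 50% or more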
Large screens that a line does not name were inactive. Shown are actives, neighbours in structure and some others; about 1.1% of the full set was active somewhere.

C[C@@]12C(=O)Nc3ccc(Cl)cc3C(=O)N1[C@H]1c3ccccc3OC[C@@H]1[C@@H]2c1ccccc1	FAS TE block 83
Cc1cccc2cc3c(N)c(C(=O)Nc4ccc(N5CCOCC5)cc4)sc3nc12	SENP1 inh 65
COc1ccc(Nc2ccccc2N)cc1	SENP1 inh 34
S=C1CCSc2ccc(Cl)cc2N1	none
Cc1ccc(CNC(=O)c2ccc3c(=O)[nH]c4c(C(=O)NCC5CCCO5)sc(=S)n4c3c2)cc1 (stereo not drawn)	SENP1 inh 39
COc1ccc2c(c1)OC[C@H]1[C@H]2N2C(=O)c3cc(OC)c(OC)cc3NC(=O)[C@@]2(C)[C@H]1c1ccccc1	FAS TE block 91
CCn1c2ccccc2c2cc(NC(=O)N3CCOCC3)ccc21	SENP1 inh 32
Nc1cc2nc3ccccc3oc-2cc1=O	SENP1 inh 33
Cc1ccc(S(=O)(=O)NCCN=C(CN2CCOCC2)NS(=O)(=O)c2ccc(C)cc2)cc1	none
Cc1ccc(C)c(S(=O)(=O)N2CCC(c3nc4c(nnn4Cc4ccc5c(c4)OCCO5)c(=O)[nH]3)CC2)c1	FAS TE block 70
CCOC(=O)C1=NN(C(=O)c2ccc(C)cc2)C(O)(c2ccc(Cl)cc2)C1 (stereo not drawn)	SENP1 inh 31
CCCCCNC(=O)c1ccc2c(=O)[nH]c3c(C(=O)NCC4CCCO4)sc(=S)n3c2c1 (stereo not drawn)	SENP1 inh 52
COc1cc(OC)cc(C(=O)NNC(=O)CCC(=O)c2cccs2)c1	none
COc1ccc(/C=C/C(=O)C2C(=O)C=C(C)OC2=O)cc1O (stereo not drawn)	ABCB6 inh MLPCN 68
COC(=O)c1ccc2c(c1)SC1=C(CCCC1=O)N2	SENP1 inh 43
Cc1cc(=O)[nH]c(N=N/C(=N/Nc2ccc(O)cc2)c2ccccc2)n1	SENP1 inh 48
COCCNC(=S)N/N=C(\C)c1cc2ccccc2o1	ABCB6 inh MLPCN 70
COc1ccccc1C/C(N)=N/OC(=O)c1cccc([N+](=O)[O-])c1	none
Cc1csc2c(=O)sc(NC(=O)c3ccc(F)cc3)nc12	none
CCOC(=O)C1(C)CCCN(C(=O)c2ccc(C)c(F)c2)C1 (stereo not drawn)	none
COc1cc(NC(=O)Cc2ccccc2)ccc1NC(=O)c1ccccc1	none
O=C(NCc1ccccc1)c1ccc2c(=O)[nH]c3c(C(=O)NCC4CCCO4)sc(=S)n3c2c1 (stereo not drawn)	SENP1 inh 38
C=C1c2cccc(O)c2C(O)=C2C(=O)[C@]3(O)C(O)=C(C(N)=O)C(=O)[C@@H](N(C)C)[C@@H]3[C@@H](O)[C@H]12	SENP1 inh 31
O=C1C(=O)c2cccnc2-c2ncccc21	SENP1 inh 29
O=C(Nc1cccc(S(=O)(=O)N2CCOCC2)c1)c1cn(-c2ccccc2)nc1-c1ccc(F)cc1	none
COc1cc(-c2nc(C(=O)NC3CCN(Cc4ccccc4)CC3)cc3c2[nH]c2ccccc23)cc(OC)c1OC	FAS TE block 77
Cc1cc(O)c(-c2cc(C(=O)NCc3ccc4c(c3)OCO4)[nH]n2)cc1C	ABCB6 inh MLPCN 59
COc1ccccc1CC(=O)Nc1ccc(-c2noc(COc3cccc(C)c3C)n2)cc1	hiPSC survival 21
O=c1oc2ccccc2cc1-c1nc2ccccc2o1	none
O=c1c2cc(O)c(O)cc2oc2cc(O)c(C3OC(CO)C(O)C(O)C3O)c(O)c12 (stereo not drawn)	SENP1 inh 37
Cc1cccc(C2=NN(c3ccc(Br)cc3)[C@@H](C(=O)N3CCOC3=O)[C@@H]2c2ccc(F)cc2)c1	FAS TE block 74
COCCCN(C(C)=O)c1nc(-c2ccc(OC)cc2)cs1	ABCB6 inh MLPCN 72
O=C(Nc1cccc(C(F)(F)F)c1)C1Cc2c(-c3ccco3)ccnc2O1 (stereo not drawn)	none
COc1ccc2c(c1)[C@H]1[C@H](CO2)[C@H](c2ccccc2)[C@]2(C)C(=O)N(Cc3ccc(C)cc3)CC(=O)N12	FAS TE block 63
O=[N+]([O-])c1ccc(N2CCN(CC3CCCCC3)CC2)cc1	none
Cc1cc(Br)ccc1NC(=O)CN(C)C(=O)c1ccc2ccccc2n1	none
COc1ccccc1NS(=O)(=O)c1ccc(N/N=C/c2ccccc2OCC(=O)O)c([N+](=O)[O-])c1	none
C[C@@H]1CN([C@@H](C)CO)C(=O)c2cc(Br)cnc2O[C@H]1CN(C)C(=O)c1ccccc1F	none
CCOc1ccccc1NC(=O)C1CCCN(S(=O)(=O)c2ccc3c(c2)C(C)(C)C(=O)N3C)C1 (stereo not drawn)	none
Cc1cccc(C2=NN(c3ccc(Br)cc3)[C@@H](C(=O)N3CCOC3=O)[C@@H]2c2ccc(Cl)cc2)c1	FAS TE block 74
O=C(Nc1ccccc1)c1ccc(N2CCN(c3ccccc3)CC2)c(S(=O)(=O)N2CCOCC2)c1	FAS TE block 56
CCN(C(=O)COC(=O)c1nc(Cl)ccc1Cl)C1CCS(=O)(=O)C1 (stereo not drawn)	none
c1ccc(CN2CCN(c3nc4ccccc4s3)CC2)cc1	none
COc1ccccc1[C@@H]1C(c2cccc(Cl)c2)=NN(c2ccccc2)[C@H]1C(=O)N1CCOC1=O	FAS TE block 91
N#CC(C#N)=C1c2cc(S(=O)(=O)NCCO)ccc2-c2ccc(S(=O)(=O)NCCO)cc21	SENP1 inh 33
Cc1ccc(S(=O)(=O)N2C[C@H]3[C@H]4C(=O)N(Cc5ccccc5)C(=O)[C@H]4CC(=O)[C@H]3[C@@H]2c2ccccc2F)cc1	none
CC1(Cc2ccccc2Cl)C(=O)Nc2ccc(OC(F)(F)F)cc21 (stereo not drawn)	none
O=[N+]([O-])c1ccc(NC2CCCC2)cc1	none
COC(=O)c1ccc(C(=O)OC)c(NC(=O)CSc2cccc[n+]2[O-])c1	hiPSC survival 22
Cc1ccc(S(=O)(=O)NCCN=C(CN2CCCC2)NS(=O)(=O)c2ccc(C)cc2)cc1	ABCB6 inh MLPCN 66
Cc1cccc(C)c1NC(=O)C(C1CC1)n1c(-c2ccc(=O)[nH]c2)nc2ccccc21 (stereo not drawn)	none (no result: ABCB6 inh MLPCN, hiPSC survival, FAS TE block)
O=C(CSc1nnc(C2CC2)n1C1CC1)c1cc(F)ccc1F	none
CC(C)/C=C/CN1CCN(CCCc2ccccc2)C(CCO)C1 (stereo not drawn)	none
COc1cc(/C=C/C(=O)O)cc2c1OCCO2	none
Cc1ccc(C2C(C(=O)c3cc4ccccc4o3)=C(O)C(=O)N2CCN(C)C)o1 (stereo not drawn)	none
COc1cc2c(cc1NC(=O)CN1C(=O)NC3(CCc4ccccc43)C1=O)oc1ccccc12 (stereo not drawn)	FAS TE block 55
Cc1cccc([C@@H](NC(=O)OC(C)(C)C)C(=O)OC(C)(C)C)c1	ABCB6 inh MLPCN 68
